Source: the EternaBench riboswitch data

Test system: MS2 coat protein
Experiment: apparent Kd, MS2 coat protein; higher = weaker binding; RNA-MaP array; FMN 200 µM where present
How it was run: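 On Illumina sequencing-chip clusters, designs were transcribed by stalled E. coli RNA polymerase and titrated with SNAP-549-labelled MS2 coat protein (0.7 or 1.5 nM, doubling to 3 µM), without and then with constant ligand, in 100 mM Tris-HCl pH 7.5, 80 mM KCl, 4 mM MgCl2, BSA, DTT, yeast tRNA and Tween-20. Apparent Kd is the median of filtered per-cluster curve fits to green signal normalised to red-channel RNA signal and control-cluster median Fmax.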

[1] = designed as: OFF switch for flavin mononucleotide, no ligand
[2] = ligand present: flavin mononucleotide, designed as: OFF switch for flavin mononucleotide
[3] = designed as: ON switch for flavin mononucleotide, no ligand
[4] = ligand present: flavin mononucleotide, designed as: ON switch for flavin mononucleotide

Sequence	apparent Kd [1]	apparent Kd [2]	apparent Kd [3]	apparent Kd [4]
CAGUACUGAGGAUAUACAUGAGGAUCACCCAUGUGUUCCUUGUAGGAUAUCCGCAAAAGUAGAAGCCAGAAGGAGAUGUGCCUA	200 nM	119 nM	–	–
GGAUAGGAGAGAGGAUAUACGUGCUAGAGAUACUAGCAAAAUUUCCUCACAUGAGGAUCACCCAUGUAGAAGGCUGUCCUAUCG	11.1 nM	210 nM	–	–
UUACUCAUGUAAGGAUAUGCAGCCGUUUCGGCUGCAGAAGGUACUAUAAUACAUGAGGAUCACCCAUGUCUCUAUUAUUUAGUG	–	–	52.8 nM	87.5 nM
GUAGAGUCAGGAUAUACGAGAUCGAAAGAUCGGCGAUCCAUACAUGAGGAUCACCCAUGUAGAAGGGACUCUAC	15.6 nM	148 nM	–	–
AAGUGUGGAUGAGGAUAUCAGCUGUAACUGACGUCGACAUGAGGAUCACCCAUGUUGCUAUAGGGUGAGAAGGCAUUUGCGCAA	–	–	585 nM	75.1 nM
AUCAUGUAAGGAUAUCUUACAUGUGACGAAAGUCACAGUUAAGAGAAGGUACAUGAGGAUCACCCAUGUAUAAC	27.4 nM	54.9 nM	–	–
ACAGAGCCUGACAUGAGGAUCACCCAUGUUAGAUUGUUAUGUCAGGAUAUUGUCUAGCAACUAGACAAGAAGGGAUGCUCUGUG	–	–	392 nM	29.8 nM
AGUGUGUUAGGAUAUCGGAUAUGCUGGAGGAGGUGGAGUUACGAGAAGGAACAUGAGGAUCACCCAUGUAGGAC	25.8 nM	23.2 nM	–	–
UUCUUGCAAGGAUAUGAUUUAAGUAACAUGAGGAUCACCCAUGUUUUUCCGUUGUUAUGUUCAGAAGGUGCGUGAU	55.8 nM	63.3 nM	–	–
UUUUAACAGUCAGGAUAUGUAACGCACAACGGCGCAGAAGGGACAUGAGGAUCACCCAUGUUAUGGUUCUGGUACUAUGACGUU	18.8 nM	23.1 nM	–	–
ACGAAGACACAAAUGUUCCACGGUGCAGAAGGGUCCCUCACAUGAGGAUCACCCAUGUAACUCGGACAGGAUAUGCUCUUGGGA	–	–	47.4 nM	5.86 nM
ACGAUUCACUCAGGAUAUGUAUCACCUCGUUACCAACAUGAGGAUCACCCAUGUCCGUGGCUCGGACAGAAGGGAGAAGAAUCG	–	–	733 nM	220 nM
AUCACGUAAGGAUAUUCCUACGCAGACAUGAGGAUCACCCAUGUGUUAGUGAAGAAUCGAGGAGAAGGUACAAUGG	29.5 nM	26.8 nM	–	–
AAUGAAUAUAAAUUGUAUUUGUCGUAGGAUAUGGGUGACAUGAGGAUCACCCAUGUUGCAGACGACCAGAAGGGCGGCGGAUAU	–	–	18 nM	18.2 nM
UGUAAAAUUGAUCCUGCAAGUACAUGAGGAUCACCCAUGUGCUAGGAUAUCGCGCAGCUAAAGUCCGAGAAGGAGCACAAUGUA	32.3 nM	95.6 nM	–	–
GAUUGACAAGGAUAUACAUGAGGAUCACCCAUGUGCUUCAGCUAGGAGACUAGCAUUGGUAGAAGGUGUUAAUC	20.3 nM	68.4 nM	–	–
AUUUUGUGAGGAUAUGUGGCUUCGAUCGUGAGAUCGAGGCUACAGAAGGCACAUGAGGAUCACCCAUGUUCCUA	20.6 nM	206 nM	–	–
AGUUAGAUAGCGAUAUGAUCGAGAGAUCAUGUCGCUAAAUUUAGAAGGACAUGAGGAUCACCCAUGUAGGAUAUGGGUAUAGAA	–	–	367 nM	128 nM
CUAAAUCAUGUAGGAUAUGCGUGGCGAAGCUAUGCAGAAGGACAUGAGGAUCACCCAUGUCUUUCCGUCUGCGUACAGACGGAA	28.6 nM	282 nM	–	–
AGUUGUUCAGGAUAUGGUGUGUUAUACAUGAGGAUCACCCAUGUGGGUCCUGGUUUGGCCUCAGAAGGGAAUGUUA	476 nM	449 nM	–	–
AGAAAGAAGCAAGGAUAUUGUAAGGUUAAUGUACAAGAAGGUGCUGUUUAUGUCUCUUAACAUGAGGAUCACCCAUGUUUUGGU	–	–	19.2 nM	18.8 nM
AUCCCGAUAGUAGGAUAUUUCUGCAGUUGUGGUUAGGUCGCCCUACAUGAGGAUCACCCAUGUAGAGAGAAGGACUGUGGUUAA	5.52 nM	6.7 nM	–	–
CAAUUUAUAACAGGAUAUGUAAUACAAUAGUUAAUAGAAGGGUUUAAUACAUGAGGAUCACCCAUGUCAUGUGUCAUAAUUACC	33 nM	26 nM	–	–
GUGGUACAUGAGGAUCACCCAUGUUAGGAUAUCGCGUGAGGUUUUACUUCCGCACGCGCGAGAAGGGACGUCUU	36.2 nM	29.5 nM	–	–
UGGUACAUCGGAGGAUAUCAUGUAGACACAUGAGGAUCACCCAUGUCGAUGGAGACAUCGGAGAUUGAGAAGGCCGAUGUACCU	–	–	503 nM	23.3 nM
AGGUACAUGAGGAUCACCCAUGUAAGAGCCCUCAUGCGAUGUAGAAGGAUAAUGCGAGAAGAGCUAUAGGAUAUACAUGAGAAA	156 nM	139 nM	–	–
GUUUACGUAGAAGGAUAUACAUUUGACAUCCUGAUGCACGCAAUACUCACAUGAGGAUCACCCAUGUAGAAGGUCUGCGAAAGA	15.5 nM	24.8 nM	–	–
GCCAUCGCAUGAGGAUAUGGUCAGCUUUGCUGACCAGAAGGCAUGUCAUAAGACAUGAGGAUCACCCAUGUAGUUAAGAUGGCA	–	–	778 nM	47.9 nM

Sequence	apparent Kd [1]	apparent Kd [2]	apparent Kd [3]	apparent Kd [4]
ACGUUGUCAGGAUAUCGUUAAUUUAGUUGUUUGUAUUAGUUCGAGAAGGGACAUGAGGAUCACCCAUGUUUGCU	24.4 nM	27.1 nM	–	–
UAAAGUUAAGGAGGAUAUUACAUGAGGAUCACCCAUGUAAUGGGCUCGGUGUAAGAAGGCCUUGAGUCGAAGUUUCGGAUAAGG	9.05 nM	18.6 nM	–	–
AUCCGACAUGAGGAUCACCCAUGUCAGGAUAUGGACUGACACCGAAAGGAUGGAGGAACCAGAAGGGACUGGGC	32.5 nM	47.8 nM	–	–
UGUCGGAGCAGAGGAUAUUACAUGAGGAUCACCCAUGUAUGAACCUAUAGCUGGAAACAGCAAUGUAAGAAGGCUGCUCCGACA	23.5 nM	338 nM	–	–
GAGAGCCGCGAAGGAUAUACAUCCGUGACCGUCAACAUGAGGAUCACCCAUGUAGAAGGUCGCUGCCUCUUGACAACUGACAAG	5.16 nM	18.4 nM	–	–
GGAAAACAUGAGGAUCACCCAUGUGAGGAUAUUGAAACAAACAAAACAAACAAACAAACAAGAAGGCACAGGAA	26.1 nM	25.5 nM	–	–
GUACUACCCACAGAUAACUUAGCCAGAAGGGUCUACAUGAGGAUCACCCAUGUGGUCCAAAGUGGACAGGAUAUGGAAACGGUU	139 nM	12.2 nM	–	–
UUGUUAAGGAGAGGAUAUUGACAUGAGGAUCACCCAUGUACAUGGGAGUGUUUACUGAAUUCUUACGAGAAGGCUUACAUAUUU	216 nM	102 nM	–	–
AGAUGGCGAGGAUAUACAUGAGGAUCACCCAUGUGAGAGAAUAAAGUGAGGAAGAAAAGUAGAAGGCGCUGUCA	59.4 nM	264 nM	–	–
UGUCGGAGCAGAGGAUAUUACAUGAGGAUCACCCAUGUAUGAACCAAUAGCUGGAAACAGAAAUGUAAGAAGGCUGCUCCGACA	5.84 nM	21.2 nM	–	–
AGGAAGUAAGGAUAUGCUGCUCGUCACUUGCGUGAUGAGUAGCAGAAGGUACAUGAGGAUCACCCAUGUAAAGA	23.7 nM	20.6 nM	–	–
GACACUAGUGUUAGGAUAUGUGUGAGGGACCGCAAACAGAAGGAACAUGAGGAUCACCCAUGUGAUGGUUCUGA	21.5 nM	20.4 nM	–	–
UGGGAACGAGGAUAUCGAUGGUGGAACAUGAGGAUCACCCAUGUAUGAGAUAGUGUAGUUCGAGAAGGCGUUAAGU	68.6 nM	33.8 nM	–	–
AAAUUUAACGAAGGAUAUGCUUACAUGAGGAUCACCCAUGUGUGCCUUGUGAUGCUGAUUAGGUUGCAGAAGGUCGUAUACAUA	135 nM	174 nM	–	–
CUUCGGGCAGGAUAUGCUGUUUGUGACAUGAGGAUCACCCAUGUGAUGCAGUUUGGGUGUGCAGAAGGGCCUGAGU	54.6 nM	67.2 nM	–	–
GGAUGAGAAACUCAUCCAAUUCGAACAUGAGGAUCACCCAUGUAGGAUAUGCUACUCAAAGAGUAGCAGAAGGACAUGUGCCUU	25 nM	189 nM	–	–
AAUUGGAUCCAGAAGGCAUGGACGACCCGUCACAUUAACAUGAGGAUCACCCAUGUGAAAACACAUGAGGAUAUGGAUCCUAAA	–	–	28.7 nM	7.44 nM
AUUAUACAUGAGGAUCACCCAUGUAAUUAAUUAAUUAAGAUCUAGGAUAUCAGCUCGAAUAGAGCUGAGAAGGAGAUCACAUGU	–	–	31.7 nM	18 nM
AUUUACAAGUAAGGAUAUCGGGUAUAGUUAACUCGAGAAGGUACAUGAGGAUCACCCAUGUAGUAGAUACAUAGAACUGUUUUG	13.6 nM	12.7 nM	–	–
ACUAGAUGAGGAUAUGCACAUUUUAGUGUUCCUCUAGAUUAACAUGAGGAUCACCCAUGUAGAAGGCGUCAUUA	68 nM	76.6 nM	–	–
GCAGCACAGUAUUACAUGAGGAUCACCCAUGUCGAUUGAGAUGAGGAUAUGCAUCGAAUGAAGUUGCAGAAGGCAUUGUGCUGC	–	–	10.9 nM	5.94 nM
GCACGAAGCUAGAAGGGCGAUUUGCACAUGAGGAUCACCCAUGUCCAACGUAGGAUAUGGCUGGCGGGAACGCAAGGUGCGCGC	–	–	330 nM	37.3 nM
AGAGUUUCGUUGUGACCCAUUCACAUGAGGAUCACCCAUGUAGAGGAUAUAGGUCACCACGGUACCUAGAAGGCUACAGGUGUG	13.4 nM	15.5 nM	–	–
AAAAGACAUGAGGAUCACCCAUGUGAAAACGUGCGAGGAUAUGUAUGGAAACCAUACUGUACAGAAGGCGUUUGUC	–	–	31.2 nM	31.6 nM
AACUUACAUGAGGAUCACCCAUGUGAGGAUAUAUAAAUAUAUAUGUUAUUGUAUGUUUGUAGAAGGCGCGUGAU	52.2 nM	51.2 nM	–	–
GUAGCAUAAUCAGGAUAUUCAGCGAAUAGAUUGACAUGAGGAUCACCCAUGUGGCGAAAGCCUCGGGAGAAGGGAUAAUGCUAC	–	–	399 nM	76.8 nM
UCCACUGCUGAGAAGGGAUACGUCUGGUUCGCAUCAGGAUAUCGAUACAGUGCAGCAUGAGGACAUGAGGAUCACCCAUGUGUG	–	–	103 nM	53.6 nM
